Experiments:
MS2 coat protein [1] = assay: apparent Kd, MS2 coat protein; higher = weaker binding; RNA-MaP array; tryptophan 2.4 mM where present
Outline: (§1)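 Designs on Illumina sequencing-chip clusters, transcribed by stalled E. coli RNA polymerase, were exposed to SNAP-549-labelled MS2 coat protein in doubling steps from 0.7 or 1.5 nM up to 3 µM, without and then with constant ligand. The buffer held 100 mM Tris-HCl pH 7.5, 80 mM KCl, 4 mM MgCl2, BSA, DTT, yeast tRNA and Tween-20. Apparent Kd values are medians of filtered per-cluster binding-curve fits to green signal normalised to red-channel RNA signal and control-cluster median Fmax.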

MS2 coat protein [2] = assay: apparent Kd, MS2 coat protein; higher = weaker binding; RNA-MaP array; theophylline 2 mM where present
Outline: as §1

[3] = designed as: OFF switch for tryptophan, no ligand
[4] = ligand present: tryptophan, designed as: OFF switch for tryptophan
[5] = designed as: ON switch for tryptophan, no ligand
[6] = ligand present: tryptophan, designed as: ON switch for tryptophan
[7] = designed as: OFF switch for theophylline, no ligand
[8] = ligand present: theophylline, designed as: OFF switch for theophylline
[9] = designed as: ON switch for theophylline, no ligand
[10] = ligand present: theophylline, designed as: ON switch for theophylline

AGCACUGUGACGGCCGCCACUAUAUUAGGGUGGUCAGGUUCAUAAAUACAUGAGGAUCACCCAUGUAGGACCGGGUCUCAGUGCA
apparent Kd (MS2 coat protein [1]; [3]): 9.48 nM | apparent Kd (MS2 coat protein [1]; [4]): 9.88 nM

AACAUGAGGAUCACCCAUGUGUCCUCGAAACGAGGACCGGUACGGCCGCCACUCGGCGUAUGUUGACGAAAAGUCAGCAUACGCA
apparent Kd (MS2 coat protein [1]; [3]): 192 nM | apparent Kd (MS2 coat protein [1]; [4]): 737 nM

UAAACUACACAUGAGGAUCACCCAUGUGGCCGAGGACCGGUACGGCCGCCACUCGUGUGUUAAUAAUAGAACUGCAAGGUUCUGU
apparent Kd (MS2 coat protein [1]; [5]): 183 nM | apparent Kd (MS2 coat protein [1]; [6]): 75.2 nM

AGAGUCUAGUCGGCCGCCACUCAUGUCCAAUGGACAUGAGGAUCACCCAUGUACCAAAGGUACAUGAGGACCGGGACUGGACUCA
apparent Kd (MS2 coat protein [1]; [5]): 47.7 nM | apparent Kd (MS2 coat protein [1]; [6]): 7.57 nM

CACGAAAGAUCGGCCGCCACUAUUUGAUGUGUUCUUUCACAUGAGGAUCACCCAUGUUCUUAUUUUAGGACCGGGAUUGAGCGUG
apparent Kd (MS2 coat protein [1]; [3]): 94.8 nM | apparent Kd (MS2 coat protein [1]; [4]): 69.3 nM

AGCCACUCGAGUGAUCCUCACGAGUGGCUACGAGGACCGGUACGGCCGCCACUCGAAUUAACAUGAGGAUCACCCAUGUAAUCUC
apparent Kd (MS2 coat protein [1]; [5]): 102 nM | apparent Kd (MS2 coat protein [1]; [6]): 45.9 nM

CCUAUGCAGUCGGCCGCCACUGAAAACAGCCUCAAAAUAAAUAUAACAUGAGGAUCACCCAUGUACAGGACCGGGACUGUAUAGG
apparent Kd (MS2 coat protein [1]; [3]): 147 nM | apparent Kd (MS2 coat protein [1]; [4]): 79.6 nM

AGAGUCUAGUCGGCCGCCACUCAUGUCCAAAGGACAUGAGGAUCACCCAUGUACCAAUGGUACAUGAGGACCGGGACUGGACUCA
apparent Kd (MS2 coat protein [1]; [5]): 27.7 nM | apparent Kd (MS2 coat protein [1]; [6]): 8.33 nM

CGCACAUGAGGAUCACCCAUGUGAGGGCGUCGAGGACCGGUACGGCCGCCACUCGCAGGACAUGAGGAUCACCCAUGUGCCGCCG
apparent Kd (MS2 coat protein [1]; [5]): 116 nM | apparent Kd (MS2 coat protein [1]; [6]): 57.2 nM

GCAUCCUAGUCGGCCGCCACUGGUAUGAACACCUUCACCCGUGUGCACAUGAGGAUCACCCAUGUUAGGACCGGGACUAGGAUGC
apparent Kd (MS2 coat protein [1]; [5]): 9.03 nM | apparent Kd (MS2 coat protein [1]; [6]): 9.3 nM

UUAAUUAUUGAAUCGUAUUGGUAUUAAGAACGAGGACCGGUACGGCCGCCACUCGUGAUAUACAUGAGGAUCACCCAUGUUAGCA
apparent Kd (MS2 coat protein [1]; [5]): 14.8 nM | apparent Kd (MS2 coat protein [1]; [6]): 14 nM

CGAAUAUAGACGGCCGCCACUCUACAAACAUGAGGAUCACCCAUGUUCACAUAGUGGAAACACAUGAGGACCGGGUCAUAGGCUU
apparent Kd (MS2 coat protein [1]; [5]): 22.6 nM | apparent Kd (MS2 coat protein [1]; [6]): 17.1 nM

UAAUAAGUACCGGUCCUCAGAUCCUCAUGACGAGGACCGGUACGGCCGCCACUCGAAACAUGAGGAUCACCCAUGUAAUAAUAAC
apparent Kd (MS2 coat protein [1]; [3]): 27.4 nM | apparent Kd (MS2 coat protein [1]; [4]): 19.4 nM

CCUAUGCAGUCGGCCGCCACUGAACAUGAGGAUCACCCAUGUAAUUAAAAUUAAGGUCCUAAAAUCAGGACCGGGACUGUAUAGG
apparent Kd (MS2 coat protein [1]; [3]): 38.5 nM | apparent Kd (MS2 coat protein [1]; [4]): 237 nM

ACCUGCGUUUGUUUCUUUCUGACGCAGGUUCGAGGACCGGUACGGCCGCCACUCGGACAUGAGGAUCACCCAUGUUUGACAUGGG
apparent Kd (MS2 coat protein [1]; [3]): 57.3 nM | apparent Kd (MS2 coat protein [1]; [4]): 17.3 nM

CUAUAAGUACCGGUCCUCAGAUCCUCAUGACGAGGACCGGUACGGCCGCCACUCGAAACAUGAGGAUCACCCAUGUAAUAAUAUU
apparent Kd (MS2 coat protein [1]; [3]): 20.2 nM | apparent Kd (MS2 coat protein [1]; [4]): 19.3 nM

GCUGCAGCUACGGCCGCCACUGUUACGUGAGACAUGAGGAUCACCCAUGUUGAUGUUUUACGGUAUAGGACCGGGUAGUUGUAGU
apparent Kd (MS2 coat protein [1]; [3]): 9.7 nM | apparent Kd (MS2 coat protein [1]; [4]): 13.4 nM

AAACUGGGUGUAAAAUAAAUAAUCACUGAUACCAGACUAUUUUAUGUCCCUUGGCAGCAGAAACAUGAGGAUCACCCAUGUAAUA
apparent Kd (MS2 coat protein [2]; [7]): 20.3 nM | apparent Kd (MS2 coat protein [2]; [8]): 22.5 nM

UAUACAUGAGGAUCACCCAUGUGCCAUGAUACCAGACAUGAAAAUGUCCCUUGGCAGCAUGGGAAAUGUAUAGCGGGAAACCCGA
apparent Kd (MS2 coat protein [2]; [9]): 72.6 nM | apparent Kd (MS2 coat protein [2]; [10]): 704 nM

UCGUGUAUAUCGGAUACCAGUGAGAAGGAUACAUGAGGAUCACCCAUGUGAGUUGAUGUACACCCUUGGCAGCUGUAUAUAUCUA
apparent Kd (MS2 coat protein [2]; [9]): 49.9 nM | apparent Kd (MS2 coat protein [2]; [10]): 26.2 nM

CCUCGACAUGAGGAUCACCCAUGUAGAGAUACCAGCCUGUGAGAUGGCCCUUGGCAGCUCAUAUAGGGUACAGGAGUCGUUUUGA
apparent Kd (MS2 coat protein [2]; [7]): 23.2 nM | apparent Kd (MS2 coat protein [2]; [8]): 85.1 nM

AGUACUCGAACGGAUACCAGCCGGACAUGAGGAUCACCCAUGUCCUACCAAUGUUCGGUUGGCCCUUGGCAGCCGUUCGUGUACA
apparent Kd (MS2 coat protein [2]; [9]): 588 nM | apparent Kd (MS2 coat protein [2]; [10]): 35.2 nM

AGCCUAUUACAUGAGGAUCACCCAUGUGAUACCAGUCAGGAAACUGACCCUUGGCAGCGCAUGAGGAUCACCCAUGCGCUAGGCA
apparent Kd (MS2 coat protein [2]; [7]): 10.1 nM | apparent Kd (MS2 coat protein [2]; [8]): 10.2 nM

GGUCUCUGGAGCGAUACCAGCUUGAUCGUACUGGCCUGGUACAUGAGGAUCACCCAUGUAAGCCCUUGGCAGCGCUCCAGAGACC
apparent Kd (MS2 coat protein [2]; [7]): 12.3 nM | apparent Kd (MS2 coat protein [2]; [8]): 28.1 nM

GCACCAGGUACGGAUACCAGCUGCCAGCGUUACAUGAGGAUCACCCAUGUGAUCUGAAGUAGCCCUUGGCAGCUGUACCUGGUGC
apparent Kd (MS2 coat protein [2]; [9]): 21.2 nM | apparent Kd (MS2 coat protein [2]; [10]): 95.9 nM

GAGGGUGAAUCUCUGGUCCGUUUGACGGAUACCAGCGAGAGGUAUCGCCCUUGGCAGCCGACGACAUGAGGAUCACCCAUGUUAA
apparent Kd (MS2 coat protein [2]; [7]): 17.9 nM | apparent Kd (MS2 coat protein [2]; [8]): 109 nM

GAUGAACUAUAUGAUACCAGACAACAUGAGGAUCACCCAUGUGUAUGUCGUCCUCUGCCUGUCCCUUGGCAGCGUAUAGUUUAUC
apparent Kd (MS2 coat protein [2]; [7]): 32.4 nM | apparent Kd (MS2 coat protein [2]; [8]): 193 nM

AUAUGGCGAGAUGAUACCAGACACAUGAGGAUCACCCAUGUUGAUGGUAAGUCUGCAUAUGUCCCUUGGCAGCAUAGCGACAUAU
apparent Kd (MS2 coat protein [2]; [7]): 8.27 nM | apparent Kd (MS2 coat protein [2]; [8]): 20.8 nM

CGAUCUUUCGAAAGAAGGAUCUUGUCUGAUACCAGAGACGAAAGUCUCCCUUGGCAGCAGUGCCAACAUGAGGAUCACCCAUGUU
apparent Kd (MS2 coat protein [2]; [9]): 14.5 nM | apparent Kd (MS2 coat protein [2]; [10]): 14.8 nM

GCACUACAUGAGGAUCACCCAUGUGCAGAUACCAGAGGUGUAUGCCUCCCUUGGCAGCUGAGUAGGUCUGGAGGGCUAUUGGUUU
apparent Kd (MS2 coat protein [2]; [9]): 17.6 nM | apparent Kd (MS2 coat protein [2]; [10]): 23.5 nM

UCUUGGUCCGCAAGGACCUUGAGUUGCGAUACCAGCACGGUAACGUGCCCUUGGCAGCGCACAUGAGGAUCACCCAUGUGGUGUU
apparent Kd (MS2 coat protein [2]; [7]): 261 nM | apparent Kd (MS2 coat protein [2]; [8]): 236 nM

AGUGUUAUAACUGAUACCAGACUCUCAUGUUUACAUGAGGAUCACCCAUGUUAUUUCUUUGUCCCUUGGCAGCAGAAUUAACACA
apparent Kd (MS2 coat protein [2]; [9]): 208 nM | apparent Kd (MS2 coat protein [2]; [10]): 38.2 nM

GAUGAACUAUUUGAUACCAGACAACAUGAGGAUCACCCAUGUGCGCGUCGUCCUCUGCCUGUCCCUUGGCAGCAAAUAGUUUAUC
apparent Kd (MS2 coat protein [2]; [7]): 58.5 nM | apparent Kd (MS2 coat protein [2]; [8]): 97.1 nM

GCACCAGGUACGGAUACCAGCUGCCCGAGAUACAUGAGGAUCACCCAUGUGACCUGGUUUAGCCCUUGGCAGCUGUACCUGGUGC
apparent Kd (MS2 coat protein [2]; [9]): 13.6 nM | apparent Kd (MS2 coat protein [2]; [10]): 9.99 nM

UACAUGAGGAUCACCCAUGUAUAGAGGGAUACCAGUGUCAGUGAGCACCCUUGGCAGCCCGCGAACAAUGGGUGCGCUAUAUAGU
apparent Kd (MS2 coat protein [2]; [7]): 26.3 nM | apparent Kd (MS2 coat protein [2]; [8]): 62.2 nM

UUUACAUGAGGAUCACCCAUGUGCCAUGAUACCAGACAUGAAAAUGUCCCUUGGCAGCAUGAGUGAUUCAUCCGAAAGGAUGUUU
apparent Kd (MS2 coat protein [2]; [9]): 121 nM | apparent Kd (MS2 coat protein [2]; [10]): 673 nM

ACUUUGUCGGGUGAUACCAGCCUCGGCACAUCUCGUGCCGAACAUGAGGAUCACCCAUGUGGCCCUUGGCAGCACAUGACAACUC
apparent Kd (MS2 coat protein [2]; [9]): 375 nM | apparent Kd (MS2 coat protein [2]; [10]): 67 nM

ACAUGAGGAUCACCCAUGUAAUGGCACGAUACCAGCUGAUCCCGUGGCCCUUGGCAGCGUCCGGUGUGGUCCGCCGGGUUGGACG
apparent Kd (MS2 coat protein [2]; [9]): 23.1 nM | apparent Kd (MS2 coat protein [2]; [10]): 35 nM

CGAUGAUGAAGGGAUACCAGAAAUGGUAUUCCUUUAUUUCUUACAUGAGGAUCACCCAUGUUCCCUUGGCAGCUUUUUAUCAUCG
apparent Kd (MS2 coat protein [2]; [7]): 75.7 nM | apparent Kd (MS2 coat protein [2]; [8]): 117 nM

GAUGAACUAUGUGAUACCAGACAACAUGAGGAUCACCCAUGUGCGCGUCGUCCUCUGCCUGUCCCUUGGCAGCGUAUAGUUUAUC
apparent Kd (MS2 coat protein [2]; [7]): 60.3 nM | apparent Kd (MS2 coat protein [2]; [8]): 124 nM

Source: the EternaBench riboswitch data
